From ChEMBL document CHEMBL4673258, “Discovery of IPN60090, a Clinical Stage Selective Glutaminase-1 (GLS-1) Inhibitor with Excellent Pharmacokinetic and Physicochemical Properties” (J Med Chem, 2020)

What was measured:
[1] = AUClast in Beagle dog at 3 mg/kg, po administered via gavage by LC-MS/MS analysis; assay type: ADME, organism-based, Canis lupus familiaris; parameters: time 0 - last, route oral, dose 3 mg/kg; conditions: in vivo
Summary of the method: (§1)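 Male beagle dogs (7–10 kg), fasted overnight and fed 4 h postdose, received the bis-hydrochloride salt at 3 mpk by oral gavage. Plasma concentrations by LC-MS/MS; Cmax and AUClast from the oral dose.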

[2] = Oral bioavailability in Beagle dog at 3 mg/kg administered via gavage by LC-MS/MS analysis; assay type: ADME, organism-based, Canis lupus familiaris; conditions: in vivo
Summary of the method: (§2)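 Bis-hydrochloride salt given to male Sprague-Dawley rats (200–300 g) or male beagle dogs (7–10 kg), fasted overnight and fed 4 h postdose. IV dose 0.3 mg/kg (rat dorsal foot vein, dog cephalic vein) or PO gavage 3 mg/kg.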

[3] = Cmax in Beagle dog at 3 mg/kg, po administered via gavage by LC-MS/MS analysis; assay type: ADME, organism-based, Canis lupus familiaris; parameters: route oral, dose 3 mg/kg; conditions: in vivo; summary of the method: as §1
[4] = Half life in Beagle dog at 0.3 mg/kg, iv by LC-MS/MS analysis; assay type: ADME, organism-based, Canis lupus familiaris; conditions: in vivo; for t1/2: 0.3 mg/kg; summary of the method: as §2
[5] = Volume of distribution at steady state in Beagle dog at 0.3 mg/kg, iv by LC-MS/MS analysis; assay type: ADME, organism-based, Canis lupus familiaris; conditions: in vivo; for Vdss: 0.3 mg/kg; summary of the method: as §2
[6] = AUClast in Sprague-Dawley rat at 3 mg/kg, po administered via gavage by LC-MS/MS analysis; assay type: ADME, organism-based; parameters: route oral, time 0 - last, dose 3 mg/kg; conditions: in vivo
Summary of the method: (§3)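 Male Sprague-Dawley rats (200–300 g), fasted overnight and fed 4 h postdose, given the bis-hydrochloride salt at 3 mpk by oral gavage. Tail-vein blood into K2EDTA taken predose and at 0.083–24 h (0.083, 0.25, 0.5, 1, 2, 4, 8, 24 h). Plasma analysed by LC-MS/MS; Cmax and AUClast derived from the oral dose.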

[7] = Cmax in Sprague-Dawley rat at 3 mg/kg, po administered via gavage by LC-MS/MS analysis; assay type: ADME, organism-based; parameters: route oral, dose 3 mg/kg; conditions: in vivo; summary of the method: as §3
[8] = Oral bioavailability in Sprague-Dawley rat at 3 mg/kg administered via gavage by LC-MS/MS analysis; assay type: ADME, organism-based; conditions: in vivo; summary of the method: as §2
[9] = Half life in Sprague-Dawley rat at 0.3 mg/kg, iv by LC-MS/MS analysis; assay type: ADME, organism-based; conditions: in vivo; summary of the method: as §2
[10] = Volume of distribution at steady state in Sprague-Dawley rat at 0.3 mg/kg, iv by LC-MS/MS analysis; assay type: ADME, organism-based; conditions: in vivo; summary of the method: as §2
[11] = Intrinsic clearance in dog hepatocytes […] at 2 uM measured after 15 to 120 mins by LC-MS analysis; assay type: ADME, cell-based, Canis lupus familiaris, Hepatocyte; conditions: time 15-120 min
Summary of the method: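 Hepatocytes at 2×10^6 viable cells/mL, mixed with an equal volume of 2 μM compound in KHB buffer. Incubated at 37 °C and quenched with ACN at 0, 15, 30, 60 and 120 min. Analysed by LC/MS, with percent remaining from peak area ratio to internal standard against 0 min. Half-life from a single-phase exponential fit.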

[12] = Permeability across basolateral to apical side in human Caco-2 cells at 10 uM measured after 90 mins by LC-MS/MS analysis; assay type: ADME, cell-based
Summary of the method: (§4)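 Caco-2 monolayers grown 21–28 days on polycarbonate filter inserts, with TEER and Lucifer Yellow checked before and after. Compound at 10 μM in HBSS with 25 mM HEPES, pH 7.4. Run A→B and B→A at 37 °C for 90 min. Receiver and donor samples quantified by LC-MS/MS.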

[13] = Permeability across apical to basolateral side in human Caco-2 cells at 10 uM measured after 90 mins by LC-MS/MS analysis; assay type: ADME, cell-based; summary of the method: as §4
[14] = rat, microsomes, 0.75 h, 1 µM
[15] = Clearance in Beagle dog at 0.3 mg/kg, iv by LC-MS/MS analysis; assay type: ADME, organism-based, Canis lupus familiaris; conditions: in vivo
Summary of the method: (§5)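 Bis-hydrochloride salt dosed 0.3 mg/kg IV and 3 mg/kg PO (mouse: 3 mg/kg IV, 10 mg/kg PO); female CD-1 mice, male beagle dogs, male cynomolgus monkeys; monkeys and dogs fasted overnight and fed 4 h postdose. IV via tail (mouse) or cephalic vein; PO by oral (mouse) or nasal (monkey) gavage. K2EDTA plasma sampled predose to 24 h; LC-MS/MS. CL, Vdss, t1/2 from IV; F% from oral dose.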

[16] = Clearance in cynomolgus monkey at 0.3 mg/kg, iv by LC-MS/MS analysis; assay type: ADME, organism-based, Macaca fascicularis; conditions: in vivo; summary of the method: as §5
[17] = Volume of distribution at steady state in cynomolgus monkey at 0.3 mg/kg, iv by LC-MS/MS analysis; assay type: ADME, organism-based, Macaca fascicularis; conditions: in vivo, read-out: Vdss; summary of the method: as §5
[18] = Half life in cynomolgus monkey at 0.3 mg/kg, iv by LC-MS/MS analysis; assay type: ADME, organism-based, Macaca fascicularis; conditions: in vivo; summary of the method: as §5
[19] = Oral bioavailability in cynomolgus monkey at 3 mg/kg administered via gavage by LC-MS/MS analysis; assay type: ADME, organism-based, Macaca fascicularis; conditions: in vivo; summary of the method: as §5
[20] = Cmax in cynomolgus monkey at 3 mg/kg, po administered via gavage by LC-MS/MS analysis; assay type: ADME, organism-based, Macaca fascicularis; parameters: route oral, dose 3 mg/kg; conditions: in vivo
Summary of the method: (§6)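 Male cynomolgus monkeys (3–5 kg), fasted overnight and fed 4 h postdose, dosed with the bis-hydrochloride salt at 3 mpk by nasal gavage. Blood from saphenous or cephalic vein into K2EDTA at predose and 0.083–24 h (0.083, 0.25, 0.5, 1, 2, 4, 8, 24 h). Plasma quantified by LC-MS/MS; Cmax and AUClast from the oral dose.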

[21] = AUClast in cynomolgus monkey at 3 mg/kg, po administered via gavage by LC-MS/MS analysis; assay type: ADME, organism-based, Macaca fascicularis; parameters: route oral, time 0 - last, dose 3 mg/kg; conditions: in vivo; summary of the method: as §6
[22] = Volume of distribution at steady state in CD-1 mouse at 3 mg/kg, iv by LC-MS/MS analysis; assay type: ADME, organism-based; conditions: in vivo, read-out: Vdss; summary of the method: as §5
[23] = Half life in CD-1 mouse at 3 mg/kg, iv by LC-MS/MS analysis; assay type: ADME, organism-based; conditions: in vivo; summary of the method: as §5
[24] = Oral bioavailability in CD-1 mouse at 10 mg/kg administered via gavage by LC-MS/MS analysis; assay type: ADME, organism-based; conditions: in vivo; summary of the method: as §5
[25] = Cmax in CD-1 mouse at 10 mg/kg, po administered via gavage by LC-MS/MS analysis; assay type: ADME, organism-based; parameters: route oral, dose 10 mg/kg; conditions: in vivo
Summary of the method: (§7)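 Female CD-1 mice (20–30 g), food and water ad libitum, given the bis-hydrochloride salt at 10 mpk by oral gavage. Plasma quantified by LC-MS/MS; Cmax and AUClast from the oral dose.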

[26] = AUClast in CD-1 mouse at 10 mg/kg, po administered via gavage by LC-MS/MS analysis; assay type: ADME, organism-based; parameters: time 0 - last, route oral, dose 10 mg/kg; conditions: in vivo; summary of the method: as §7
[27] = Free plasma concentration in NSG mouse xenografted with human H460 cells at 10 mg/kg, po administered as single dose via gavage measured after 8 hrs by LC-MS analysis; assay type: ADME, organism-based; conditions: in vivo
[28] = Free plasma concentration in NSG mouse xenografted with human H460 cells at 50 mg/kg, po administered as single dose via gavage measured after 8 hrs by LC-MS analysis; assay type: ADME, organism-based; conditions: in vivo
Summary of the method: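 Female NSG mice, 6–10 weeks old, bearing H460 tumours (5×10^5 cells with matrigel 1:1) of 300–400 mm³. Given a single oral gavage dose of bis-hydrochloride salt in 0.5% methylcellulose. Six animals per group. Free plasma concentration taken at 8 or 24 h, given as mean with standard deviation.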

[29] = Free plasma concentration in NSG mouse xenografted with human H460 cells at 250 mg/kg, po administered as single dose via gavage measured after 8 hrs by LC-MS analysis; assay type: ADME, organism-based; conditions: in vivo
[30] = Free plasma concentration in NSG mouse xenografted with human H460 cells at 10 mg/kg, po administered as single dose via gavage measured after 24 hrs by LC-MS analysis; assay type: ADME, organism-based; conditions: in vivo
[31] = Free plasma concentration in NSG mouse xenografted with human H460 cells at 250 mg/kg, po administered as single dose via gavage measured after 24 hrs by LC-MS analysis; assay type: ADME, organism-based; conditions: in vivo
[32] = AUClast in Sprague-Dawley rat at 2 mg/kg, po administered via gavage by LC-MS/MS analysis; assay type: ADME, organism-based; parameters: route oral, time 0 - last, dose 2 mg/kg; conditions: in vivo
[33] = Cmax in Sprague-Dawley rat at 2 mg/kg, po administered via gavage by LC-MS/MS analysis; assay type: ADME, organism-based; parameters: route oral, dose 2 mg/kg; conditions: in vivo
[34] = Oral bioavailability in Sprague-Dawley rat at 2 mg/kg administered via gavage by LC-MS/MS analysis; assay type: ADME, organism-based; conditions: in vivo
[35] = Intrinsic clearance in monkey hepatocytes […] at 2 uM measured after 15 to 120 mins by LC-MS analysis; assay type: ADME, cell-based, Macaca mulatta, Hepatocyte; conditions: rhesus monkey, time 15-120 min
[36] = Intrinsic clearance in mouse hepatocytes […] at 2 uM measured after 15 to 120 mins by LC-MS analysis; assay type: ADME, cell-based, Hepatocyte; conditions: time 15-120 min
[37] = Intrinsic clearance in monkey liver microsomes assessed per kg protein at 1 uM measured up to 45 mins in presence of NADPH by LC-MS/MS analysis; assay type: ADME, Macaca mulatta, Microsome; conditions: rhesus monkey, 0.75 h
[38] = Intrinsic clearance in mouse liver microsomes assessed per kg protein at 1 uM measured up to 45 mins in presence of NADPH by LC-MS/MS analysis; assay type: ADME, Microsome; conditions: 0.75 h
[39] = human, microsomes, 0.75 h, 1 µM

SMILES | AUClast [1] [µM·h] | F [2] [%] | Cmax [3] [µM] | t1/2 [4] [h] | Vdss [5] [L/kg] | AUClast [6] [µM·h] | Cmax [7] [µM] | F [8] [%] | t1/2 [9] [h] | Vdss [10] [L/kg] | CLint [11] [mL/min/kg] | permeability [12] | permeability [13] | also measured
CNC(=O)c1cn(C[C@H](F)CCc2ccc(NC(=O)Cc3cc(OC4CC(F)(F)C4)ccn3)nn2)nn1.Cl | 10 | 34 | 2.7 | 2.3 | 0.5 | 16 | 5.8 | 48 | 1.2 | 0.2 |  |  |  | 
CNC(=O)c1cn(C[C@H](F)CCc2ccc(NC(=O)Cc3cc(OC4CC(F)(F)C4)ccn3)nn2)nn1 |  |  |  |  |  |  |  |  |  |  | 4 | 20 10^-6 cm/s | 1.8 10^-6 cm/s | 
CNC(=O)c1cn(CCCCc2ccc(NC(=O)Cc3cc(OCC(F)(F)F)ccn3)nn2)nn1 |  |  |  |  |  |  |  |  |  |  |  |  |  | CLH [14]: 0.4 mL/min
CNC(=O)c1cn(C[C@H](F)CCc2ccc(NC(=O)Cc3cc(C(F)(F)F)cc(C)n3)nn2)nn1 | 23 | 21 | 4.5 | 2.6 | 0.2 | 24 | 4.4 | 28 | 3.3 | 0.2 | 9 | 25 10^-6 cm/s | 7.7 10^-6 cm/s | 
CNC(=O)c1cn(C[C@H](F)CCc2ccc(NC(=O)Cc3cc(OC4CC(F)(F)C4)cc(C)n3)nn2)nn1.Cl.Cl | 250 | > 100 | 31 |  |  | 208 | 32 | 70 | 5.3 | 0.1 |  |  |  | half-life ([4]; Beagle): 5.3 h; Vd ([5]; Beagle, read-out: Vdss): 0.18 L/kg; clearance [15]: 0.59 mL/min/kg; clearance [16]: 8 mL/min/kg; Vd [17]: 0.31 L/kg; half-life [18]: 0.9 h; bioavailability [19]: 72%; Cmax [20]: 6.5 µM; AUC(0-t) [21]: 8.7 µM·h; Vd [22]: 0.27 L/kg; half-life [23]: 1 h; F [24]: 89%; Cmax [25]: 19 µM; AUClast [26]: 67 µM·h; Cp(f) [27]: 0.029 µM; Cp(f) [28]: 0.198 µM; Cp(f) [29]: 0.316 µM; Cp(f) [30]: 0.006 µM; Cp(f) [31]: 0.316 µM
CNC(=O)c1cn(C[C@H](F)CCc2ccc(NC(=O)Cc3cc(-c4cccc(OC(F)(F)F)c4)ccn3)nn2)nn1.Cl | 2.5 | 8 | 0.58 | 2.5 | 0.5 |  |  |  | 2.7 | 1 |  |  |  | AUClast [32]: 1.2 µM·h; Cmax [33]: 0.35 µM; F [34]: 19%
CNC(=O)c1cn(C[C@H](F)CCc2ccc(NC(=O)Cc3cc(OC4CC(F)(F)C4)cc(C)n3)nn2)nn1 [IPN-60090] |  |  |  |  |  |  |  |  |  |  | 7 | 25 10^-6 cm/s | 5.2 10^-6 cm/s | CLint [35]: 12 mL/min/kg; CLint [36]: 16 mL/min/kg; CLint [37]: 21 mL/min/kg; CLint [38]: 55 mL/min/kg; CLH [39]: <= 0.7 ml/min
